Test results as given in article PMC11069345 (Bioorganic chemistry, 2024).
Read-outs that look alike come from different tables or passages of the source.

How the values were obtained:
ABCG2 [1] = target: T1, ABCG2 (Homo sapiens, UniProt Q9UNQ0); conditions: cited from earlier work
T1 sequence (Q9UNQ0 1-655): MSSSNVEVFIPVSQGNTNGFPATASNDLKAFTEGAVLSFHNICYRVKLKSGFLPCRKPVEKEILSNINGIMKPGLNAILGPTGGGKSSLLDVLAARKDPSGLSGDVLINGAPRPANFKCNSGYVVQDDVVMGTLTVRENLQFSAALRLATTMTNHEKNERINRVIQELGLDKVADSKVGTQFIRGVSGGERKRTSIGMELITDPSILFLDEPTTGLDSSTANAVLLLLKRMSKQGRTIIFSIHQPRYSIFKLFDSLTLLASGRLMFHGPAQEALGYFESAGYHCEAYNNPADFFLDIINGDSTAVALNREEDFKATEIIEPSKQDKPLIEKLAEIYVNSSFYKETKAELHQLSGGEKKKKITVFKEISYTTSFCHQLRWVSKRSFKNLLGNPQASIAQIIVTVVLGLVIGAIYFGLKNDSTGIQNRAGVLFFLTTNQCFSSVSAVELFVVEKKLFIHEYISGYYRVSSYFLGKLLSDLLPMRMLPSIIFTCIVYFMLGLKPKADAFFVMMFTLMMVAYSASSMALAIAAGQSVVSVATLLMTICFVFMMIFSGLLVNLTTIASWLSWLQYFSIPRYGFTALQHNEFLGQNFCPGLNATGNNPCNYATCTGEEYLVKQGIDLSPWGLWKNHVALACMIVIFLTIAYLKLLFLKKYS

ABCG2 (BCRP) [2] = target: T2, ABCG2 (BCRP) (Homo sapiens, UniProt Q9UNQ0)
T2 sequence (Q9UNQ0 1-655): T1 sequence (Q9UNQ0 1-655)

ABCC1 (MRP1) [3] = target: T3, ABCC1 (MRP1) (Homo sapiens, UniProt P33527)
T3 sequence (P33527 whole entry): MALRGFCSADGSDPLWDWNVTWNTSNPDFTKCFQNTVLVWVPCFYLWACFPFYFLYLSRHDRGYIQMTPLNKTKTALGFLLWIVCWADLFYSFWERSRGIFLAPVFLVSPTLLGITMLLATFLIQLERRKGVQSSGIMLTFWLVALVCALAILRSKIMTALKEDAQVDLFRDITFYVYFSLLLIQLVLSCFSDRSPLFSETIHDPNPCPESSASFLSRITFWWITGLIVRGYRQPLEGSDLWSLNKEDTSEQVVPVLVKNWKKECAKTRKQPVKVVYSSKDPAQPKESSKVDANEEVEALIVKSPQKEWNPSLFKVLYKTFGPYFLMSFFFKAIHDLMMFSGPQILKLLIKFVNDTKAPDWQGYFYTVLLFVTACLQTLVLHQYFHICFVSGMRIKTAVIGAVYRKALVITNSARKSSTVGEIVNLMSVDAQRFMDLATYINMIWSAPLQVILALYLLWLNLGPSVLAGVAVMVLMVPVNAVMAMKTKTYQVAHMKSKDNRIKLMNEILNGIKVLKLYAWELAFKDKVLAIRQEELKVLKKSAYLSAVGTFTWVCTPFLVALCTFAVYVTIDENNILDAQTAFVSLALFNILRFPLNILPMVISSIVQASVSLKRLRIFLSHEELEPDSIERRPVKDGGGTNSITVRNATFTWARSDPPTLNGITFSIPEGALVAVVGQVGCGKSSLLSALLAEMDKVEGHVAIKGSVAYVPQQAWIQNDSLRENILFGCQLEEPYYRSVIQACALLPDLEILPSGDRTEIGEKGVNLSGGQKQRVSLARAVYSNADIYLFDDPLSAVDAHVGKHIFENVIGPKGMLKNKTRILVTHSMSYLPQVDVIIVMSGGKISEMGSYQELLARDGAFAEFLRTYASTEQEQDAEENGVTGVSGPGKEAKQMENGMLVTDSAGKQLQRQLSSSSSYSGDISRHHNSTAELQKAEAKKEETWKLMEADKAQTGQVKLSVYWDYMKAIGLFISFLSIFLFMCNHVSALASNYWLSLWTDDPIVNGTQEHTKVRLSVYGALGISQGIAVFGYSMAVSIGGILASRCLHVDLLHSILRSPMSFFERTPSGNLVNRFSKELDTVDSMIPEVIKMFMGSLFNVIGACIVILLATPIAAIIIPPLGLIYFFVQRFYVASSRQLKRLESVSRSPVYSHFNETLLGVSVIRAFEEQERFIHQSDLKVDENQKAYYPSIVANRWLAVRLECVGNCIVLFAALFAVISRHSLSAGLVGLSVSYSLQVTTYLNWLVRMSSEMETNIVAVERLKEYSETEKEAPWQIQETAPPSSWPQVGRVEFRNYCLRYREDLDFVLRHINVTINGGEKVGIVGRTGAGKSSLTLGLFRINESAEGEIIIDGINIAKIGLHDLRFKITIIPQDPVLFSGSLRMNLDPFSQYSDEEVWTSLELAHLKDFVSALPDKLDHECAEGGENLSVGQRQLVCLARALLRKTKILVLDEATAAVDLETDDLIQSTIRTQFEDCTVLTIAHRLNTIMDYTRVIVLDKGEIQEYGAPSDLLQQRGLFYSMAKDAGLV

ABCB1 (P-gp) [4] = target: T4, ABCB1 (P-gp) (Homo sapiens, UniProt P08183)
T4 sequence (P08183 whole entry): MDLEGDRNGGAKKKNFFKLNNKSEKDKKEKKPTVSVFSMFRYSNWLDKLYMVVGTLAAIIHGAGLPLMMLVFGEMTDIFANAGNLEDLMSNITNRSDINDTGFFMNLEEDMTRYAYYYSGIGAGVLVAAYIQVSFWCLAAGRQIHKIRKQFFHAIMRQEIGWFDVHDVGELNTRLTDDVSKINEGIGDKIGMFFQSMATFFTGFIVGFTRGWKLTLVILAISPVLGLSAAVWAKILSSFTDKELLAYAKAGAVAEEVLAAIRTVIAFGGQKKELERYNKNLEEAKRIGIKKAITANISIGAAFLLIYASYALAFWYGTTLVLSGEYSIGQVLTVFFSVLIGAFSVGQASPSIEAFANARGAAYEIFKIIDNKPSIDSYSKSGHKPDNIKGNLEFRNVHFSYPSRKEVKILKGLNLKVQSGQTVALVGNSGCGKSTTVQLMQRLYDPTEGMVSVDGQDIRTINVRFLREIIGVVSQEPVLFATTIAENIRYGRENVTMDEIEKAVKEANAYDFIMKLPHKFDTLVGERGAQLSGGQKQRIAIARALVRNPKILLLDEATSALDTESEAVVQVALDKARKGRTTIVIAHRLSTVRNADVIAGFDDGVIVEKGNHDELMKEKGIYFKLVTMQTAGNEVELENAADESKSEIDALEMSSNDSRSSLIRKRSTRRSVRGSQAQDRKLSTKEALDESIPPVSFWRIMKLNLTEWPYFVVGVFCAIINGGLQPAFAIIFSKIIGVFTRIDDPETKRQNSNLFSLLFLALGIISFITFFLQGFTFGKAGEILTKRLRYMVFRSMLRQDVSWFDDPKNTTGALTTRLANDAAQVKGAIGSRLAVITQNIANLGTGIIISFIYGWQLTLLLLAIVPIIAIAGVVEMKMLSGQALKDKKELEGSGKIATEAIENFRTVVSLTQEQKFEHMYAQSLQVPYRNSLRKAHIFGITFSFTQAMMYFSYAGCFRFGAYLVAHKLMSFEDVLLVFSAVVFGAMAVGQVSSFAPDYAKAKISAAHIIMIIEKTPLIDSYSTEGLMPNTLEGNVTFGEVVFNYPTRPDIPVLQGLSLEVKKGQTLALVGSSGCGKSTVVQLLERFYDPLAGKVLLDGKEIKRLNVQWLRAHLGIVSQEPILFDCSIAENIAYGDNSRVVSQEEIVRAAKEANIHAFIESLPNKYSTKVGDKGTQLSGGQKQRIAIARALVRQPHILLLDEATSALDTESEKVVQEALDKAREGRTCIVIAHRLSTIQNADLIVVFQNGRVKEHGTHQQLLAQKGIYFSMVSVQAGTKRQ

[5] = test system: HEK293 and HEK293-ABCG2 cells; assay: Cell viability MTT assay, 72 h; format: cell-based, human
In short: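 Parental HEK293 and HEK293-ABCG2 cells were seeded at 1.5×10^4 cells/well, left overnight, then exposed to test compound at 0.19–100 μM for 72 h at 37 °C under 5% CO2. Medium was replaced with 0.5 mg mL−1 MTT for 4 h. Formazan was dissolved in DMSO/ethanol (1:1) and absorbance read at 570 nm.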

ABCG2 mRNA expression = assay: mRNA expression levels by qPCR in HEK293-ABCG2 cells; format: cell-based, human; conditions: 50 μM, 72 h
ABCG2 [6] = target: T1, ABCG2; format: biochemical
HEK293-ABCG2 cells = assay: Chemosensitization assay, co-treatment with SN-38, MTT, 72 h; format: cell-based, human; conditions: co-treatment with SN-38 0.05 μM, 11 at saturating concentration, Ko143 at 0.5 μM
ABCG2 (BCRP) [7] = target: T2, ABCG2 (BCRP); conditions: for Inhibition (% ± SD) ABCG2 (BCRP) 10 μM: 10 μM compound; for Inhibition (% ± SD) ABCG2 (BCRP) 10 μM / Inhibition (% ± SD) ABCG2 (BCRP) 50 μM: mitoxantrone 5 μM, 30 min, relative to Ko143 0.5 μM (100%); for Inhibition (% ± SD) ABCG2 (BCRP) 50 μM: 50 μM compound
ABCC1 (MRP1) [8] = target: T3, ABCC1 (MRP1); assay: Transport inhibition assay: calcein-AM in BHK21-ABCC1 cells, flow cytometry; conditions: for Inhibition (% ± SD) ABCC1 (MRP1) 10 μM: 10 μM compound; for Inhibition (% ± SD) ABCC1 (MRP1) 10 μM / Inhibition (% ± SD) ABCC1 (MRP1) 50 μM: calcein-AM 0.15 μM, relative to verapamil 30 μM (100%); for Inhibition (% ± SD) ABCC1 (MRP1) 50 μM: 50 μM compound
ABCB1 (P-gp) [9] = target: T4, ABCB1 (P-gp); assay: Transport inhibition assay: rhodamine 123 in NIH3T3-ABCB1 cells, flow cytometry; conditions: for Inhibition (% ± SD) ABCB1 (P-gp) 10 μM: 10 μM compound; for Inhibition (% ± SD) ABCB1 (P-gp) 10 μM / Inhibition (% ± SD) ABCB1 (P-gp) 50 μM: rhodamine 123 5 μM, relative to GF120918 0.5 μM (100%); for Inhibition (% ± SD) ABCB1 (P-gp) 50 μM: 50 μM compound
[10] = cited from earlier work
[11] = human, probe mitoxantrone (5 μM)

In the case of `C=CCc1ccc(O)c(-c2cc(CC=C)ccc2O)c1` [magnolol], the “Transport by ABCG2 (substrate)” value (ABCG2 [1]) is given as “substrates of ABCG2”.

For `C=CCc1ccc(OC)c(-c2cc(CC=C)ccc2OC)c1` [Compound 12], the “Inhibition (% ± SD) ABCG2 (BCRP) 10 μM” value (ABCG2 (BCRP) [2]) was 5.9 ± 10.9%, the “Inhibition (% ± SD) ABCG2 (BCRP) 50 μM” value (ABCG2 (BCRP) [2]) was 32.8 ± 5.5% and the “Inhibition (% ± SD) ABCC1 (MRP1) 10 μM” value (ABCC1 (MRP1) [3]) was 2.6 ± 1.8%. The “Inhibition (% ± SD) ABCC1 (MRP1) 50 μM” value (ABCC1 (MRP1) [3]) was 9.1 ± 3.3%, the “Inhibition (% ± SD) ABCB1 (P-gp) 10 μM” value (ABCB1 (P-gp) [4]) was −1.1 ± 1.5% and the “Inhibition (% ± SD) ABCB1 (P-gp) 50 μM” value (ABCB1 (P-gp) [4]) was −0.5 ± 2.1%.

For `C=CCc1ccc(O)c(-c2cc(CC=C)ccc2OC)c1` [Compound 11], the “Concentration with cytotoxic effect” value ([5]; 0.19 – 100 μM tested, HEK293 and HEK293-ABCG2) was over 100 µM, the “IG50 (concentration that reduces 50% of the cell viability)” value ([5]; estimated) was over 100 µM and the “Extent of ABCG2 inhibition (partial or complete inhibitor)” value (ABCG2 (BCRP) [2]) was “complete ABCG2 inhibitor”. For the same compound, the IC50 (ABCG2 (BCRP) [2]) was 9.5 µM, the “Inhibition (% ± SD) ABCG2 (BCRP) 10 μM” value (ABCG2 (BCRP) [2]) was 62.0 ± 11.9% and the “Type of inhibition (Lineweaver-Burk plot)” value (ABCG2 (BCRP) [2]) was “mixed type of inhibition”. The “Effect on mRNA ABCG2 expression levels” value (ABCG2 mRNA expression) was “did not significantly affect the transcriptional levels of ABCG2”, the “Stimulation of ABCG2 ATPase activity” value (ABCG2 [6]) was ~ 60% and the “Inhibition of ABCG2 ATPase activity” value (ABCG2 [6]; 50 µM) was ~ 30%. For the same compound, the “Reversion of ABCG2-mediated resistance to SN-38 (cell viability)” value (HEK293-ABCG2 cells) was “completely revert the MDR phenotype mediated by ABCG2”, the “Inhibition (% ± SD) ABCC1 (MRP1) 10 μM” value (ABCC1 (MRP1) [3]) was 4.9 ± 7.0% and the “Inhibition (% ± SD) ABCC1 (MRP1) 50 μM” value (ABCC1 (MRP1) [3]) was 11.5 ± 5.8%. For the same compound, the “Inhibition (% ± SD) ABCB1 (P-gp) 10 μM” value (ABCB1 (P-gp) [4]) was −0.7 ± 1.2% and the “Inhibition (% ± SD) ABCB1 (P-gp) 50 μM” value (ABCB1 (P-gp) [4]) was 2.8 ± 3.8%.

For `C=CCc1ccc(OC)c(-c2cc(CC=C)cc(O)c2O)c1` [Compound 13, 5,5’-diallyl-2’-methoxy-[1,1’-biphenyl]-2,3-diol], the inhibition at 30 min, 10 μM (ABCG2 (BCRP) [7]; [11]) was 4 ± 4.4%, the inhibition at 30 min, 50 μM (ABCG2 (BCRP) [7]; [11]) was 19.5 ± 4.4% and the inhibition at 30 min, 10 μM (ABCC1 (MRP1) [8]; probe calcein-AM (0.15 μM)) was 2.9 ± 4.3%. It also gave an inhibition at 30 min, 50 μM (ABCC1 (MRP1) [8]; probe calcein-AM (0.15 μM)) of 4.7 ± 6.4%, an inhibition at 30 min, 10 μM (ABCB1 (P-gp) [9]; probe rhodamine 123 (5 μM)) of 1.1 ± 4.6% and an inhibition at 30 min, 50 μM (ABCB1 (P-gp) [9]; probe rhodamine 123 (5 μM)) of -1.2 ± 1.8%.

For `COc1ccc2c3c([nH]c2c1)[C@H](CC(C)C)N1C(=O)[C@H](CCC(=O)OC(C)(C)C)NC(=O)[C@@H]1C3` [Ko143, reference compound], the “Reversion of ABCG2-mediated resistance to SN-38 (cell viability)” value (HEK293-ABCG2 cells) is listed as “same percentage of cell viability as the observed for HEK293 cells exposed to SN-38 alone” and the “IG50 (cytotoxicity)” value [10] is listed as 18 to 34 µM.

With `CCCc1ccc(O)c(-c2cc(CCC)ccc2OC)c1` [Compound 15] the “Inhibition (% ± SD) ABCG2 (BCRP) 10 μM” value (ABCG2 (BCRP) [7]) was 1.1 ± 5.4%, the “Inhibition (% ± SD) ABCG2 (BCRP) 50 μM” value (ABCG2 (BCRP) [7]) was 20.4 ± 1.7% and the “Inhibition (% ± SD) ABCC1 (MRP1) 10 μM” value (ABCC1 (MRP1) [8]) was 4.3 ± 3.9%. The “Inhibition (% ± SD) ABCC1 (MRP1) 50 μM” value (ABCC1 (MRP1) [8]) was 5.8 ± 4.1%, the “Inhibition (% ± SD) ABCB1 (P-gp) 10 μM” value (ABCB1 (P-gp) [9]) was 0.2 ± 0.8% and the “Inhibition (% ± SD) ABCB1 (P-gp) 50 μM” value (ABCB1 (P-gp) [9]) was 2.0 ± 1.9%.

For `CCCc1ccc(O)c(-c2cc(CCC)ccc2O)c1` [Compound 14], the “Inhibition (% ± SD) ABCG2 (BCRP) 10 μM” value (ABCG2 (BCRP) [7]) was 1.8 ± 1.7%, the “Inhibition (% ± SD) ABCG2 (BCRP) 50 μM” value (ABCG2 (BCRP) [7]) was 19.5 ± 4.5% and the “Inhibition (% ± SD) ABCC1 (MRP1) 10 μM” value (ABCC1 (MRP1) [8]) was 5.6 ± 5.5%. The “Inhibition (% ± SD) ABCC1 (MRP1) 50 μM” value (ABCC1 (MRP1) [8]) was 16.0 ± 10.7%, the “Inhibition (% ± SD) ABCB1 (P-gp) 10 μM” value (ABCB1 (P-gp) [9]) was 0.5 ± 0.9% and the “Inhibition (% ± SD) ABCB1 (P-gp) 50 μM” value (ABCB1 (P-gp) [9]) was −6.4 ± 0.3%.

In the case of `C=CCc1ccc(O)c(-c2ccc(O)c(CC=C)c2)c1` [honokiol], the “Transport by ABCG2 (substrate)” value (ABCG2 [1]) is listed as “substrates of ABCG2”.
